The source of these data is ChEMBL document CHEMBL4390651, “Indole based antimalarial compounds targeting the melatonin pathway: Their design, synthesis and biological evaluation” (Eur J Med Chem, 2019).

The structures appear in SMILES notation. Active and inactive are the calls of the source. No cut-off for these calls is given here.

Series [1] relates to Plasmodium falciparum. The experiment in a line: Antimalarial activity against ring stage of Plasmodium falciparum 3D7 infected in human erythrocytes assessed as parasite survival level at 10 uM measured immediately at 0 hrs by Giemsa staining-based microscopic analysis (reference value: 96.4 +/- 5.09%). The conditions noted are these: 3D7, 0 h. The class given is functional.

Series [2] deals with Plasmodium falciparum. Description: Antimalarial activity against trophozoite stage of Plasmodium falciparum 3D7 infected in human erythrocytes assessed as parasite survival level at 10 uM incubated for 48 hrs by Giemsa staining-based microscopic analysis (reference value: 43.65 +/- 5.16%). The format is functional. The settings on record: 3D7, 48 h.
Series [3] relates to Plasmodium falciparum. The experiment in a line: Antimalarial activity against synchronized ring stage of Plasmodium falciparum 3D7 infected in human erythrocytes assessed as inhibition of parasite growth incubated for 48 hrs by Giemsa staining-based microscopic analysis. The conditions noted are these: 3D7, 48 h. The format is functional, organism-based. In short, it runs like this:
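Sorbitol-synchronized ring-stage 3D7 in human O+ erythrocytes was exposed to four concentrations (1, 5, 10 and 20) for 48 h. Parasitemia was counted on Giemsa smears and IC50 taken from the dose-response curve. Mean ± SD of three independent experiments.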

The subject of series [4] is Plasmodium falciparum. Description: Antimalarial activity against schizont stage of Plasmodium falciparum 3D7 infected in human erythrocytes assessed as parasite survival level at 10 uM incubated for 48 hrs by Giemsa staining-based microscopic analysis (reference value: 5 +/- 7.07%). The format is functional. The settings on record: 3D7, 48 h.
In series [5] the target is Melatonin receptor type 1A (Homo sapiens) (UniProt P48039). Description: Inhibition of human MTNR1 receptor at 1 uM using TMB as substrate preincubated for 1 hr followed by substrate addition by ELISA relative to control. In short, it runs like this:
(§1)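 ELISA kit format: compounds incubated 1 h with MTNR1 receptor (5 ng/mL), melatonin as control. TMB substrate, stop solution, OD read at 450 nm; expressed as % inhibition.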
A general note: An ELISA detects its analyte on a solid surface through an enzyme-linked reagent.

Series [6] relates to Plasmodium falciparum. Description: Antimalarial activity against trophozoite stage of Plasmodium falciparum 3D7 infected in human erythrocytes assessed as parasite survival level at 10 uM measured immediately at 0 hrs by Giemsa staining-based microscopic analysis (reference value: 3.55 +/- 5.02%). The class given is functional. The conditions noted are these: 3D7, 0 h.
The target of series [7] is Melatonin receptor type 1A (Homo sapiens) (UniProt P48039). The experiment in a line: Inhibition of human MTNR1 receptor at 5 uM using TMB as substrate preincubated for 1 hr followed by substrate addition by ELISA relative to control. An outline of the steps:
as §1

For series [8], the system named is Plasmodium falciparum. The experiment in a line: Antimalarial activity against schizont stage of Plasmodium falciparum 3D7 infected in human erythrocytes assessed as parasite survival level at 10 uM measured immediately at 0 hrs by Giemsa staining-based microscopic analysis (reference value: 0%). The format is functional. The conditions noted are these: 3D7, 0 h.

Series [9] deals with Plasmodium falciparum. The experiment in a line: Antimalarial activity against chloroquine resistant Plasmodium falciparum RKL9 infected in human erythrocytes assessed as reduction in parasitemia incubated for 0 to 48 hrs by Giemsa staining-based microscopic analysis. The format is functional, organism-based. An outline of the steps:
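Sorbitol-synchronized ring-stage culture at 1% parasitemia, 5% hematocrit in human O+ erythrocytes (RPMI 1640, 0.5% albumax, hypoxanthine, gentamicin; 37 °C, 5% CO2/5% O2/90% N2). Compounds at […] for 48 h. Parasitemia counted on Giemsa-stained smears at 0 and 48 h. DMSO control. Mean of three independent experiments ±SD.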

The nature of series [10]: Stability of the compound in phosphate buffer at pH 7.4 assessed as compound remaining at 1 mg/ml incubated for 0 to 24 hrs by HPLC analysis relative to control. The format is physicochemical. In short, it runs like this:
(§2)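 Compound stock in acetonitrile was added to 1.0 mL of fresh 0.01 N HCl (pH 2.0) or phosphate buffer (pH 7.4), held at 37 °C, and the amount remaining was measured by HPLC at intervals from 0 to 24 h.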

Series [11] relates to Plasmodium falciparum. Description: Antimalarial activity against ring stage of Plasmodium falciparum 3D7 infected in human erythrocytes assessed as parasite survival level at 10 uM incubated for 48 hrs by Giemsa staining-based microscopic analysis (reference value: 51.3 +/- 1.83%). The class given is functional. The conditions noted are these: 3D7, 48 h.
Series [12] can be described thus: Stability of the compound in 0.01 N HCL at pH 2.0 assessed as compound remaining at 1 mg/ml incubated for 0 to 24 hrs by HPLC analysis relative to control. The class given is physicochemical. An outline of the steps: as §2
Series [13] deals with Plasmodium falciparum. The experiment in a line: Antimalarial activity against synchronized ring stage of Plasmodium falciparum 3D7 infected in human erythrocytes assessed as inhibition of parasite growth at 10 uM incubated for 0 to 48 hrs by Giemsa staining-based microscopic analysis. The class given is functional. An outline of the steps:
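3D7 was sorbitol-synchronized to ring stage at 1% parasitemia, cultured in human O+ erythrocytes (5% hematocrit, RPMI 1640/albumax, 37 °C, low-O2 gas), and exposed for 48 h, with DMSO as control. Giemsa smears at 0, 12, 24, 36 and 48 h gave parasitemia and stage morphology. Mean ± SD of three independent experiments.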

Series [14] concerns the target Melatonin receptor type 1A (Homo sapiens) (UniProt P48039). Description: Inhibition of human MTNR1 receptor at 500 nM using TMB as substrate preincubated for 1 hr followed by substrate addition by ELISA relative to control. An outline of the steps: as §1
The target is the same in series [15]. The experiment in a line: Inhibition of human MTNR1 receptor at 500 nM to 5 uM using TMB as substrate preincubated for 1 hr followed by substrate addition by ELISA relative to control. An outline of the steps: as §1

Melatonin receptor type 1A (Homo sapiens), sequence (P48039 whole entry): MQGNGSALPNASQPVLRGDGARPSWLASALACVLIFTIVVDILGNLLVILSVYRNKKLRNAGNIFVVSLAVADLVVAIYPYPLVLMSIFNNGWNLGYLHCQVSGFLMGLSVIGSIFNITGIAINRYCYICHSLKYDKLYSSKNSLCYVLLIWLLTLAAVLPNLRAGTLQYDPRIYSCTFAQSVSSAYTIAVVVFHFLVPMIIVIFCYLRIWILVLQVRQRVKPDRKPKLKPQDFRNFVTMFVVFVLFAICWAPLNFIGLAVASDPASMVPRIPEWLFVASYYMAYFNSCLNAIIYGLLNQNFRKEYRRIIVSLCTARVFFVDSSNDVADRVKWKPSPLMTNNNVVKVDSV

For orientation: IC50 means the concentration at which inhibition is half-maximal. The inhibition is the relative decrease from the control value, in per cent. Turning to `CC/N=C(/c1cc(C(F)(F)F)cc(C(F)(F)F)c1)c1[nH]c2ccc(OC)cc2c1CCNC(=O)OC`, the survival at 10 µM in the series on Plasmodium falciparum [1] stood at 92.5%; in the series with Plasmodium falciparum [2], 17.5%; with Plasmodium falciparum [4] it was 14%; with Plasmodium falciparum [6] it was 7%; in the series on Plasmodium falciparum [8] it was 0.5%; with Plasmodium falciparum [11], 68.5%. In addition, the IC50 in the series with Plasmodium falciparum [3] is 2.73 µM. For the same molecule, the inhibition in [5] is 80%; in [7] it was 70%; with Plasmodium falciparum [9], “Dose dependent effect”; in series [14], 60%. The remaining at 1 mg/ml in series [10] (phosphate buffer, read-out: Stability) turned out to be 60%. Besides, the Stability entry in [12] (buffer) is “Unstable”. Besides, the “growth inhibition (GI)” value with Plasmodium falciparum [13] was “Active”.
On to `CC/N=C(/c1ccc(C)cc1)c1[nH]c2ccccc2c1CCNC(=O)OC`, for which the survival at 10 µM in the series with Plasmodium falciparum [1] was determined as 93%; with Plasmodium falciparum [2], 97.5%; with Plasmodium falciparum [4] it was 2.5%; with Plasmodium falciparum [6] it was 7%; in the series on Plasmodium falciparum [8], 0%; in the series on Plasmodium falciparum [11], 0%. Besides, the IC50 in the series with Plasmodium falciparum [3] came out at 4.28 µM. For the same molecule, the inhibition result in series [15] is “inactive”. Moreover, the inhibition entry in the series with Plasmodium falciparum [9] was “Dose dependent effect”. Further, in [10] (buffer), the Stability entry is “Unstable”. Moreover, the remaining at 1 mg/ml in series [12] (0.01 N HCl, read-out: Stability) is 20%. In the series with Plasmodium falciparum [13], the “growth inhibition (GI)” value was “Active”.
